Published values pooled from the literature.
Protocols differ between the studies behind these lines.
Target: Tyrosine-protein kinase Blk (BLK, Homo sapiens, UniProt P51451)

| Structure (SMILES) | assay | conditions | endpoint | value |
| --- | --- | --- | --- | --- |
| COc1cc(Nc2ncc(F)c(Nc3ccc4c(n3)NC(=O)C(C)(C)O4)n2)cc(OC)c1OC | binding, competition with immobilised ligand | 10 µM | inhibition | 100% |
| CC(C)(C)c1cc(C=C(C#N)C#N)cc(Br)c1O | enzyme activity, inhibitor | 0.5 µM | remaining activity | 97.9% |
| C#Cc1n[nH]c2c(-c3cn([C@@H](C)c4ccccn4)c(=O)[nH]c3=O)cc(F)cc12 | enzyme activity, inhibitor | 0.1 µM | inhibition | -5.3% |
| Cn1cc(-c2cc(F)cc(N3CCn4c(cc5c4CCCC5)C3=O)c2CO)cc(Nc2ccc(N3CCN(C4COC4)CC3)cn2)c1=O | enzyme activity, inhibitor | 0.1 µM | inhibition | 14% |
| Cn1cncc1[C@](O)(COc1ccc(C#N)cc1-c1ccc(OC(F)(F)F)cc1)c1ccc(C#N)cc1 | cell-free assay, competition with immobilised ligand | 1 µM | remaining binding | 90% |
| C#Cc1n[nH]c2c(-c3cn([C@@H](C)c4ccccc4)c(=O)[nH]c3=O)cc(F)cc12 | enzyme activity, inhibitor | 0.1 µM | inhibition | -5.4% |
| Cn1cc(-c2cccc(N3CCc4c(sc5c4CC(C)(C)C5)C3=O)c2CO)cc(Nc2ccncn2)c1=O | enzyme activity, inhibitor | 1 µM | inhibition | -3% |
| COc1ncccc1-c1cnn2ccc(N3CCN(C(=O)OC(C)C)CC3)nc12 | binding, competition with immobilised ligand | 1 µM | remaining binding | 100% |
| Nc1ncc(-c2nc(N3CCOCC3)nc(N3CCOCC3)n2)c(C(F)F)n1 | binding, competition with immobilised ligand | 10 µM | remaining binding | 70% |
| O=c1[nH]c2ccccc2n1C1CCN(Cc2ccc(-c3[nH]c4cc5ncnc5cc4nc3-c3ccccc3)cc2)CC1 | cell-free assay | 0.5 µM | remaining signal | 106% |
| Cc1nn(C)cc1-c1nc2c(N3CCN(Cc4ccc(Cl)cc4)CC3)c(Cl)cnc2[nH]1 | binding, competition with immobilised ligand | 1 µM | remaining binding | 100% |
